Converted amounts (≈) assume the structure as drawn.
Experiments:
S. aureus Newman [1] = assay: MIC, broth microdilution; type: cell-based; conditions: Staphylococcus aureus
[2] = tested on: stationary phase S. aureus Newman cells; assay: Stationary-phase persister cell killing; type: cell-based, Staphylococcus aureus; conditions: 100× or 10× MIC
[3] = tested on: S. aureus RN4220 overexpressing putative target genes; assay: MIC against strains overexpressing putative target proteins; type: cell-based, Staphylococcus aureus; conditions: fig. S4A
S. aureus Newman [4] = type: cell-based, Staphylococcus aureus; conditions: 40 mM, fig. S4C
S. aureus Newman [5] = assay: Time-killing assay, exponential culture; type: cell-based, Staphylococcus aureus; conditions: control experiment
Outline: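 Newman grown in LB at 37°C with shaking to OD600 0.4–0.6, then diluted to 1 × 10⁶ CFU/ml in LB containing various concentrations of test compound, with vancomycin as comparator. Incubated at 37°C with shaking. Serial dilutions plated on LB agar at set time points for CFU/ml. Duplicate, three independent experiments.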

[6] = tested on: MRSA USA300 preformed biofilm; assay: Preformed biofilm eradication, crystal violet; type: cell-based, Staphylococcus aureus; conditions: control
Outline: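 Eradication of preformed USA300 biofilms by test compound was quantified by crystal violet staining after washing. Three independent experiments, triplicate runs per concentration.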

[7] = tested on: S. aureus MRSA strain USA300; assay: MIC, broth microdilution; type: cell-based; conditions: Staphylococcus aureus
Outline: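 CLSI M07-A10 broth microdilution with twofold serial dilutions of test compound in MH broth. Inoculum was cells grown in MH broth at 37°C with shaking to OD600 0.4–0.6, diluted to ~1 × 10⁵ CFU/ml final. Run in duplicate, three independent experiments.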

[8] = tested on: S. aureus MRSA strain USA300; assay: Murine epicutaneous infection model; type: in vivo, BALB/c mice
S. aureus USA300 = assay: Transmission electron microscopy of cell structure; type: cell-based, Staphylococcus aureus; conditions: 0.5× MIC, cell lysis within 4 hours

In the case of `CC1(C)S[C@@H]2[C@H](NC(=O)Cc3ccccc3)C(=O)N2[C@H]1C(=O)O` [Pen, penicillin G], the MIC (S. aureus Newman [1]) is reported as 0.125 µg/mL (≈ 0.374 µM), the tolerance of persisters [2] is reported as “high level of tolerance” and the “effect of overexpression of each protein on sensitivity” value [3] is reported as “no effect”. For the same compound, the “effect of sole addition of lysine or UDP-GlcNAc on susceptibility” value (S. aureus Newman [4]) was “did not affect”.

`O=C(O)c1cn(C2CC2)c2cc(N3CCNCC3)c(F)cc2c1=O` [Cipro, ciprofloxacin] was tested, and the tolerance of persisters [2] was “high level of tolerance”.

`CN[C@H](CC(C)C)C(=O)N[C@H]1C(=O)N[C@@H](CC(N)=O)C(=O)N[C@H]2C(=O)N[C@H]3C(=O)N[C@H](C(=O)N[C@H](C(=O)O)c4cc(O)cc(O)c4-c4cc3ccc4O)[C@H](O)c3ccc(c(Cl)c3)Oc3cc2cc(c3O[C@@H]2O[C@H](CO)[C@@H](O)[C@H](O)[C@H]2O[C@H]2C[C@](C)(N)[C@H](O)[C@H](C)O2)Oc2ccc(cc2Cl)[C@H]1O` [Van, vancomycin] was tested, and the “killing speed compared with ChryA” value (S. aureus Newman [5]) was “much slower killing” and the antibiofilm ability [6] was “no antibiofilm ability”.

With `CC(=O)O[C@H]1C[C@@]2(C)[C@@H](C[C@@H](O)[C@H]3[C@@]4(C)CC[C@@H](O)[C@@H](C)[C@@H]4CC[C@@]32C)/C1=C(\CCC=C(C)C)C(=O)O` [fusidic acid] the MIC [7] was 0.031 µg/mL (≈ 0.06 µM) and the “effectiveness, ChryA versus fusidic acid” value ([8]; bacterial colonization of wounds on Day 16, fig. S3) was “less effectiveness compared to the low dose of ChryA”.

`COc1cccc(OC)c1C(=O)N[C@@H]1C(=O)N2[C@@H]1SC(C)(C)[C@@H]2C(=O)O` [Met, methicillin] was tested, and the “killing effect compared to the vehicle control” value ([8]; 3 mg kg^−1) was “no significant killing effect”.

For `C[C@@H]1O[C@@H]1P(=O)(O)O` [fosfomycin], the MIC [7] was 4 µg/mL (≈ 29 µM) and the “cell wall integrity (TEM)” value (S. aureus USA300) was “severely impaired”.
